Results taken from ChEMBL document CHEMBL3407339, “A novel series of thiazolyl-pyrazoline derivatives: synthesis and evaluation of antifungal activity, cytotoxicity and genotoxicity” (Eur J Med Chem, 2015).
Values after ≈ are worked out from the molar mass of the structure shown.

Experiments:
Salmonella typhimurium [1] = experiment: Mutagenicity in Salmonella typhimurium TA100 at 0.3125 mg/ml after 48 hrs by AMES MPF assay in absence of Sprague-Dawley rat liver microsomal S9 fraction relative to baseline; assay type: toxicity, organism-based; details: salmonella enterica subsp. enterica serovar typhimurium
In short: (§1)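 Ames MPF fluctuation test with TA98/TA100. Overnight cultures (37 °C, 14–16 h) mixed with exposure medium; ±Aroclor-1254-induced rat liver S9 (final 4.5% v/v). Compounds in DMSO, 0.156–5 mg/mL. 90 min exposure at 37 °C, then indicator medium; 48 wells per concentration, 48 h at 37 °C, in triplicate. Yellow wells counted; fold induction over baseline (mean + 1 SD of zero-dose control).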

Salmonella typhimurium [2] = experiment: Mutagenicity in Salmonella typhimurium TA100 at 0.156 mg/ml after 48 hrs by AMES MPF assay in absence of Sprague-Dawley rat liver microsomal S9 fraction relative to baseline; assay type: toxicity, organism-based; details: salmonella enterica subsp. enterica serovar typhimurium; in short: as §1
Aspergillus flavus = experiment: Antifungal activity against Aspergillus flavus NRRL 980 after 72 hrs by broth microdilution assay; assay type: functional; details: NRRL 980, 72 h
In short: (§2)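 Compounds dissolved in DMSO, diluted in sterile distilled water from 4 to 0.0039 mg/mL. Molds grown on PDA at 25 °C for 5 days, suspended in double-strength PDB at 10⁵ spores/mL. Incubated at 25 °C for 72 h; mycelial growth read under stereo microscope. MIC = lowest concentration inhibiting visible growth. Ketoconazole reference.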

Salmonella typhimurium [3] = experiment: Mutagenicity in Salmonella typhimurium TA98 at 5 mg/ml after 48 hrs by AMES MPF assay in absence of Sprague-Dawley rat liver microsomal S9 fraction relative to baseline; assay type: toxicity, organism-based; details: salmonella enterica subsp. enterica serovar typhimurium; in short: as §1
Salmonella typhimurium [4] = experiment: Mutagenicity in Salmonella typhimurium TA100 at 1.25 mg/ml after 48 hrs by AMES MPF assay in absence of Sprague-Dawley rat liver microsomal S9 fraction relative to baseline; assay type: toxicity, organism-based; details: salmonella enterica subsp. enterica serovar typhimurium; in short: as §1
Fusarium solani = experiment: Antifungal activity against Fusarium solani NRRL 13414 after 72 hrs by broth microdilution assay; assay type: functional; details: NRRL 13414, 72 h; in short: as §2
Salmonella typhimurium [5] = experiment: Mutagenicity in Salmonella typhimurium TA100 at 1.25 mg/ml after 48 hrs by AMES MPF assay in presence of Sprague-Dawley rat liver microsomal S9 fraction relative to baseline; assay type: toxicity, organism-based; details: salmonella enterica subsp. enterica serovar typhimurium; in short: as §1
Salmonella typhimurium [6] = experiment: Mutagenicity in Salmonella typhimurium TA100 at 0.3125 mg/ml after 48 hrs by AMES MPF assay in presence of Sprague-Dawley rat liver microsomal S9 fraction relative to baseline; assay type: toxicity, organism-based; details: salmonella enterica subsp. enterica serovar typhimurium; in short: as §1
[Candida] zeylanoides = Antifungal activity against Candida zeylanoides NRLL Y 1774 after 48 hrs by broth microdilution assay; assay type: functional; details: Dujonia zeylanoides, NRLL Y 1774, 48 h
In short: (§3)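 Broth microdilution of DMSO stocks serially diluted in sterile water (4 to 0.0039 mg/mL). Yeasts grown on SDA at 37 °C for 24 h, suspended in double-strength PDB at 10⁵ spores/mL. Incubated at 37 °C for 48 h, then sprayed with 0.5% aqueous TTC. MIC = lowest concentration inhibiting visible growth. Ketoconazole reference.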

Pichia kudriavzevii = experiment: Antifungal activity against Candida krusei NRLL Y 7179 after 48 hrs by broth microdilution assay; assay type: functional; details: NRLL Y 7179, 48 h; in short: as §3
Salmonella typhimurium [7] = experiment: Mutagenicity in Salmonella typhimurium TA100 at 2.5 mg/ml after 48 hrs by AMES MPF assay in absence of Sprague-Dawley rat liver microsomal S9 fraction relative to baseline; assay type: toxicity, organism-based; details: salmonella enterica subsp. enterica serovar typhimurium; in short: as §1
Candida albicans = experiment: Antifungal activity against Candida albicans ATCC 90028 after 48 hrs by broth microdilution assay; assay type: functional; details: ATCC 90028, 48 h; in short: as §3
Salmonella typhimurium [8] = experiment: Mutagenicity in Salmonella typhimurium TA100 at 5 mg/ml after 48 hrs by AMES MPF assay in presence of Sprague-Dawley rat liver microsomal S9 fraction relative to baseline; assay type: toxicity, organism-based; details: salmonella enterica subsp. enterica serovar typhimurium; in short: as §1
Salmonella typhimurium [9] = experiment: Mutagenicity in Salmonella typhimurium TA98 at 2.5 mg/ml after 48 hrs by AMES MPF assay in presence of Sprague-Dawley rat liver microsomal S9 fraction relative to baseline; assay type: toxicity, organism-based; details: salmonella enterica subsp. enterica serovar typhimurium; in short: as §1
Salmonella typhimurium [10] = experiment: Mutagenicity in Salmonella typhimurium TA98 at 2.5 mg/ml after 48 hrs by AMES MPF assay in absence of Sprague-Dawley rat liver microsomal S9 fraction relative to baseline; assay type: toxicity, organism-based; details: salmonella enterica subsp. enterica serovar typhimurium; in short: as §1
Salmonella typhimurium [11] = experiment: Mutagenicity in Salmonella typhimurium TA98 at 0.156 mg/ml after 48 hrs by AMES MPF assay in absence of Sprague-Dawley rat liver microsomal S9 fraction relative to baseline; assay type: toxicity, organism-based; details: salmonella enterica subsp. enterica serovar typhimurium; in short: as §1
Aspergillus niger = experiment: Antifungal activity against Aspergillus niger ATCC 1094 after 72 hrs by broth microdilution assay; assay type: functional; details: ATCC 1094, 72 h; in short: as §2
Salmonella typhimurium [12] = experiment: Mutagenicity in Salmonella typhimurium TA98 at 1.25 mg/ml after 48 hrs by AMES MPF assay in absence of Sprague-Dawley rat liver microsomal S9 fraction relative to baseline; assay type: toxicity, organism-based; details: salmonella enterica subsp. enterica serovar typhimurium; in short: as §1
[13] = Cytotoxicity against mouse NIH/3T3 cells after 24 hrs by XTT assay; assay type: cell-based; details: NIH3T3, 24 h
In short: (§4)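 A549 cells in RPMI and NIH/3T3 cells in DMEM, each with fetal calf serum, antibiotics and 7.5% NaHCO₃, at 37 °C, 5% CO₂. Seeded at 20,000 cells/well, 24 h, then compounds added in medium at 500–3.9 doses (final DMSO <0.1%) for 24 h. XTT read after 3 h at 480 nm (ref 680 nm). IC₅₀ by non-linear regression; triplicates; cisplatin control.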

Salmonella typhimurium [14] = experiment: Mutagenicity in Salmonella typhimurium TA100 at 5 mg/ml after 48 hrs by AMES MPF assay in absence of Sprague-Dawley rat liver microsomal S9 fraction relative to baseline; assay type: toxicity, organism-based; details: salmonella enterica subsp. enterica serovar typhimurium; in short: as §1
Salmonella typhimurium [15] = experiment: Mutagenicity in Salmonella typhimurium TA98 at 1.25 mg/ml after 48 hrs by AMES MPF assay in presence of Sprague-Dawley rat liver microsomal S9 fraction relative to baseline; assay type: toxicity, organism-based; details: salmonella enterica subsp. enterica serovar typhimurium; in short: as §1
Salmonella typhimurium [16] = experiment: Mutagenicity in Salmonella typhimurium TA98 at 0.625 mg/ml after 48 hrs by AMES MPF assay in presence of Sprague-Dawley rat liver microsomal S9 fraction relative to baseline; assay type: toxicity, organism-based; details: salmonella enterica subsp. enterica serovar typhimurium; in short: as §1
Salmonella typhimurium [17] = experiment: Mutagenicity in Salmonella typhimurium TA98 at 0.3125 mg/ml after 48 hrs by AMES MPF assay in absence of Sprague-Dawley rat liver microsomal S9 fraction relative to baseline; assay type: toxicity, organism-based; details: salmonella enterica subsp. enterica serovar typhimurium; in short: as §1
Aspergillus parasiticus = experiment: Antifungal activity against Aspergillus parasiticus NRRL 465 after 72 hrs by broth microdilution assay; assay type: functional; details: NRRL 465, 72 h; in short: as §2
Salmonella typhimurium [18] = experiment: Mutagenicity in Salmonella typhimurium TA100 at 0.625 mg/ml after 48 hrs by AMES MPF assay in presence of Sprague-Dawley rat liver microsomal S9 fraction relative to baseline; assay type: toxicity, organism-based; details: salmonella enterica subsp. enterica serovar typhimurium; in short: as §1
Salmonella typhimurium [19] = experiment: Mutagenicity in Salmonella typhimurium TA100 at 2.5 mg/ml after 48 hrs by AMES MPF assay in presence of Sprague-Dawley rat liver microsomal S9 fraction relative to baseline; assay type: toxicity, organism-based; details: salmonella enterica subsp. enterica serovar typhimurium; in short: as §1
Candida parapsilosis = experiment: Antifungal activity against Candida parapsilosis NRLL Y 12696 after 48 hrs by broth microdilution assay; assay type: functional; details: Lodderomyces parapsilosis, NRLL Y 12696, 48 h; in short: as §3
Salmonella typhimurium [20] = experiment: Mutagenicity in Salmonella typhimurium TA98 at 5 mg/ml after 48 hrs by AMES MPF assay in presence of Sprague-Dawley rat liver microsomal S9 fraction relative to baseline; assay type: toxicity, organism-based; details: salmonella enterica subsp. enterica serovar typhimurium; in short: as §1
A549 = experiment: Antiproliferative activity against human A549 cells after 24 hrs by XTT assay; assay type: functional, cell-based; details: A549, 24 h; in short: as §4
Salmonella typhimurium [21] = experiment: Mutagenicity in Salmonella typhimurium TA98 at 0.3125 mg/ml after 48 hrs by AMES MPF assay in presence of Sprague-Dawley rat liver microsomal S9 fraction relative to baseline; assay type: toxicity, organism-based; details: salmonella enterica subsp. enterica serovar typhimurium; in short: as §1
Salmonella typhimurium [22] = experiment: Mutagenicity in Salmonella typhimurium TA100 at 0.625 mg/ml after 48 hrs by AMES MPF assay in absence of Sprague-Dawley rat liver microsomal S9 fraction relative to baseline; assay type: toxicity, organism-based; details: salmonella enterica subsp. enterica serovar typhimurium; in short: as §1
Candida tropicalis = experiment: Antifungal activity against Candida tropicalis NRLL Y 12968 after 48 hrs by broth microdilution assay; assay type: functional; details: NRLL Y 12968, 48 h; in short: as §3
Nakaseomyces glabratus = experiment: Antifungal activity against Candida glabrata clinical isolate after 48 hrs by broth microdilution assay; assay type: functional; in short: as §3
Salmonella typhimurium [23] = experiment: Mutagenicity in Salmonella typhimurium TA98 at 0.625 mg/ml after 48 hrs by AMES MPF assay in absence of Sprague-Dawley rat liver microsomal S9 fraction relative to baseline; assay type: toxicity, organism-based; details: salmonella enterica subsp. enterica serovar typhimurium; in short: as §1
Salmonella typhimurium [24] = experiment: Mutagenicity in Salmonella typhimurium TA98 at 0.156 mg/ml after 48 hrs by AMES MPF assay in presence of Sprague-Dawley rat liver microsomal S9 fraction relative to baseline; assay type: toxicity, organism-based; details: salmonella enterica subsp. enterica serovar typhimurium; in short: as §1
Salmonella typhimurium [25] = experiment: Mutagenicity in Salmonella typhimurium TA100 at 0.156 mg/ml after 48 hrs by AMES MPF assay in presence of Sprague-Dawley rat liver microsomal S9 fraction relative to baseline; assay type: toxicity, organism-based; details: salmonella enterica subsp. enterica serovar typhimurium; in short: as §1

MIC (Aspergillus flavus): 125 µg/mL (≈ 241 µM) | MIC (Fusarium solani): 250 µg/mL (≈ 482 µM) | MIC ([Candida] zeylanoides): 250 µg/mL (≈ 482 µM) | MIC (Pichia kudriavzevii): 250 µg/mL (≈ 482 µM) | MIC (Candida albicans): 250 µg/mL (≈ 482 µM) | MIC (Aspergillus niger): 250 µg/mL (≈ 482 µM) | MIC (Aspergillus parasiticus): 250 µg/mL (≈ 482 µM) | MIC (Candida parapsilosis): 250 µg/mL (≈ 482 µM) | IC50 (A549): 62.5 µg/mL (≈ 120 µM) | MIC (Candida tropicalis): 250 µg/mL (≈ 482 µM) | MIC (Nakaseomyces glabratus): 125 µg/mL (≈ 241 µM)
Compound: Fc1ccc(C2CC(c3ccc(Cl)s3)=NN2c2nc(-c3ccc(Br)cc3)cs2)cc1 (stereo unspecified)
fold change (FC) (Salmonella typhimurium [1]): 1 | fold change (FC) (Salmonella typhimurium [2]): 1 | fold change (FC) (Salmonella typhimurium [3]): 0 | fold change (FC) (Salmonella typhimurium [4]): 0 | fold change (FC) (Salmonella typhimurium [5]): 5.08 | fold change (FC) (Salmonella typhimurium [6]): 3.92 | fold change (FC) (Salmonella typhimurium [7]): 0.33 | fold change (FC) (Salmonella typhimurium [8]): 2.54 | fold change (FC) (Salmonella typhimurium [9]): 0.68 | fold change (FC) (Salmonella typhimurium [10]): 0 | fold change (FC) (Salmonella typhimurium [11]): 0 | fold change (FC) (Salmonella typhimurium [12]): 0 | IC50 [13]: > 500 µg/mL | fold change (FC) (Salmonella typhimurium [14]): 2 | fold change (FC) (Salmonella typhimurium [15]): 0.81 | fold change (FC) (Salmonella typhimurium [16]): 0.95 | fold change (FC) (Salmonella typhimurium [17]): 0.32 | fold change (FC) (Salmonella typhimurium [18]): 3.92 | fold change (FC) (Salmonella typhimurium [19]): 3.92 | fold change (FC) (Salmonella typhimurium [20]): 0.81 | fold change (FC) (Salmonella typhimurium [21]): 0.81 | fold change (FC) (Salmonella typhimurium [22]): 0.33 | fold change (FC) (Salmonella typhimurium [23]): 0 | fold change (FC) (Salmonella typhimurium [24]): 0.68 | fold change (FC) (Salmonella typhimurium [25]): 2.77
